# PubChem BioAssay AID493091 (Sanford-Burnham Center for Chemical Genomics, 2011)
# The campaign covered roughly 340,000 compounds. About 3,000 (0.88%) were called active. Only a selection was taken, and actives are over-represented in it overall. Unmarked numbers belong to inactive results.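 Rule for the calls: active = inhibition above about 50% at 20 µM (limit read from the data); inactive = the rest.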
# Biological target: Carboxy-terminal domain RNA polymerase II polypeptide A small phosphatase 1 (Homo sapiens) (UniProt Q9GZU7)
# Sequence (Q9GZU7 76-261 limits assumed): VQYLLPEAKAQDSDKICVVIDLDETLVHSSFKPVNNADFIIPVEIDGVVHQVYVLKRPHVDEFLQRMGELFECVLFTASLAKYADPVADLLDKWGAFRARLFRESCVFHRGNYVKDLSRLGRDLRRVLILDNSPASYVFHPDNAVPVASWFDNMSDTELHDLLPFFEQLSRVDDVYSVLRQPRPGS
# Assay: Scp-1 phosphatase inhibitors, primary screen, biochemical, colorimetric, uHTS (AID 493091);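 note: plate controls were DMSO wells with enzyme for no effect and wells lacking enzyme for full effect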
# Details: Recombinant Scp1, phosphopeptide, malachite green phosphate absorbance; at 20 µM; stronger effect = higher value
# Procedure, shortened: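 Material: truncated SCP-1 phosphatase (76-261aa) / Buffer or medium: 50 mM Tris acetate pH 5.5, 0.005% Tween-20, 10 mM MgCl2 / Compound dosing: one concentration, 20 µM, with 1.0% DMSO / Incubation: 45 min room-temperature reaction, 5 min colour, 30 min stabiliser / Detection: colorimetric free-phosphate detection, absorbance 630 nm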
row,Compound,inhibition
1,Cc1nnc(SCC2=C(C(=O)O)N3C(=O)C(NC(=O)Cn4nc(C)c(Cl)c4C)C3SC2)s1 (configuration not stated),14.4%
2,NC(=O)C1=C[C@H](c2csc3ccccc23)C[C@H](OCc2ccc(CO)cc2)O1,-0.48%
3,CC1CCN(c2ccc(C(=O)Nc3nnc(C4CC4)s3)cc2[N+](=O)[O-])CC1,-0.75%
4,CCCc1cc(=O)[nH]c(SCC(=O)Nc2ccc(C(=O)Nc3ccccc3OC)cc2)n1,-2.71%
5,COc1ccc(CCNS(=O)(=O)c2cn(C)nc2C)cc1,0.34%
6,c1ccc(CSc2nnc(-c3ccco3)c(-c3ccco3)n2)cc1,79.2% (active)
7,O=S(=O)(Nc1ccccc1Cl)c1cccc2nsnc12,67% (active)
8,COc1c(Br)cc2c(C)c(C(=O)N3CCOCC3)oc2c1Br,-4.18%
9,COCCCn1c(SCC(=O)NC2CCCC2)nnc1-c1ccccc1,-9.75%
10,N/C(=N\OC(=O)Cc1ccccc1[N+](=O)[O-])c1ccc(Br)cc1,-4.88%
11,CCCc1nc(-c2cc3cc(C)ccc3[nH]c2=O)no1,65.2% (active)
12,CN(c1ccccc1)S(=O)(=O)c1cccc(C(=O)NNC(=O)c2ccncc2)c1,-6.19%
13,CC1CC(c2ccccc2)n2nc(NC(=O)c3cccs3)nc2N1 (configuration not stated),2.86%
14,C[C@@H]1CN([C@@H](C)CO)C(=O)c2cccc(NS(=O)(=O)c3ccc(F)cc3)c2O[C@H]1CN(C)C(=O)NC1CCCCC1,-0.48%
15,C/C(=N\Nc1ncc(Cl)cc1Cl)c1ccc(S(=O)(=O)NCc2ccco2)cc1,-6.85%
16,CCCC(=O)Nc1ccccc1N1CCN(C(=O)c2ccccc2)CC1,-9.5%
17,COc1ccc(-c2ccc(CCC(=O)O)n2-c2ccc(O)cc2)cc1,-8.68%
18,COc1cccc(NC(=O)CN(C)C(=O)/C=C/c2cc(OC)ccc2OC)c1,-9.57%
19,C=CC1=C(C(=O)O)N2C(=O)[C@@H](NC(=O)/C(=N/OCC(=O)O)c3csc(N)n3)[C@H]2SC1,65.5% (active)
20,C[C@H](CO)N1C[C@H](C)[C@@H](CN(C)S(=O)(=O)c2ccc(F)cc2)Oc2ccc(NC(=O)CCC(F)(F)F)cc2C1=O,-5.81%
21,O=C(O)c1ccccc1-c1ccccc1C(=O)NCc1cccnc1,-6.94%
22,O/N=C1\CC2(Cc3nonc31)OCCO2,-5.88%
23,O=c1c2cc(-c3ccccc3)sc2nc2n1N=C(c1cccs1)CS2,79.1% (active)
24,CSCCC(NS(=O)(=O)c1ccc(C)cc1)C(=O)N(C)CC(=O)Nc1ccccc1Br (configuration not stated),-5.24%
25,COc1ccc(N2C(=O)C(CC(=O)Nc3ccc(F)cc3)N(CCc3cccs3)C2=O)cc1 (configuration not stated),0.58%
26,COc1ccc(N2CCN(C(=O)CSc3nc4cc(OC)c(OC)cc4cc3C#N)CC2)cc1,67.5% (active)
27,Cc1sc2nc(CSCC(=O)NC3CCCCC3)[nH]c(=O)c2c1C,1.62%
